Beta cell apopt: beta cell apoptosis inhibition; INS-1E cytokine-induced death, ATP luminescence, 48 h; percent of positive-control rescue, neutral wells zero; protection from apoptosis, % (test concentration not listed); 0.8% of 300,000 active;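 active = Every replicate reaches about 75%, or at least half do and their mean reaches it too, limit read from the data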;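 note: 0% = cytokine-treated negative control wells and 100% = positive control rescue; higher means more ATP so stronger rescue from cytokine killing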
CSC inhib: blocks cancer stem cells | 1.1% of 300,000 active | inhibition, % at 7.5 µM | cancer stem cell-like cells viability, luminescence; in the data active = inhibition above about 75%; tested in HMLE shEcad cells
Mdm2-MdmX inh: disrupts the human Mdm2-MdmX interaction. O15151+Q00987. SaOS-2 split-luciferase Mdm2/MdmX complementation, luminescence. inhibition, % at 8 µM. 3% of 330,000 active. AID 485346;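 active = inhibition of at least 50% at 8 µM in the primary screen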
Target sequence (O15151 whole entry, looked up): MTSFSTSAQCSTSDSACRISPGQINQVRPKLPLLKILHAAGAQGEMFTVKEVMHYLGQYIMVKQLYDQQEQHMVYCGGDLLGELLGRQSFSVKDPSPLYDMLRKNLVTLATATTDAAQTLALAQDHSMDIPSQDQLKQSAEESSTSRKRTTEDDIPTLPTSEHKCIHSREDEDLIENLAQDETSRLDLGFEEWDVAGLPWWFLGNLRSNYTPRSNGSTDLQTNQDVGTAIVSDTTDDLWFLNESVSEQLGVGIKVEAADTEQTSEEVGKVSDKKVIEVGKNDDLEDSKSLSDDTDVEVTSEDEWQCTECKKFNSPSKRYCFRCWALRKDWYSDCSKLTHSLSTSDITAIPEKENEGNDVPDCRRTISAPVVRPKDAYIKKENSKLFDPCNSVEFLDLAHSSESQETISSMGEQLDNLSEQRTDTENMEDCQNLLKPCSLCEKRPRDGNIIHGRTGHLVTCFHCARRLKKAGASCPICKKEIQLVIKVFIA
Target sequence (Q00987 whole entry, looked up): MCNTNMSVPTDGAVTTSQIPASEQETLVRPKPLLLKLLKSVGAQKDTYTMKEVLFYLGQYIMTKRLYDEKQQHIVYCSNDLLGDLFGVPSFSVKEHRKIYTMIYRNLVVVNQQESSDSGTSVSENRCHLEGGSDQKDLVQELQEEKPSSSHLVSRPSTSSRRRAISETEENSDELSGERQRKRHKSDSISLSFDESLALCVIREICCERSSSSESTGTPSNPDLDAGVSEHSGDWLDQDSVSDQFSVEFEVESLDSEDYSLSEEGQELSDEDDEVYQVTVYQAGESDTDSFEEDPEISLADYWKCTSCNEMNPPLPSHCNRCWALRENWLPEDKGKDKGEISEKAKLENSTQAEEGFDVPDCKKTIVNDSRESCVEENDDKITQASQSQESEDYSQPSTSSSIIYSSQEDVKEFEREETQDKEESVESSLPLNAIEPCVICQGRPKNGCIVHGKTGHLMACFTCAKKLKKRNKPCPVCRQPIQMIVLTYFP
Calb FLC: affects C. albicans growth with fluconazole. C. albicans CaCi-2 (fluconazole-resistant clinical isolate) + fluconazole, Alamar Blue growth, 48 h. growth inhibition, % (test concentration not listed). 0.57% of 300,000 active;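 active = growth inhibition above about 58% in most replicates, limit read from the data, passing the limit was not always enough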;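 note: all wells also contain fluconazole at 8 µg/ml as a sub-toxic cotreatment; 0% = median of DMSO wells and 100% = median of geldanamycin control wells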
SKKanGAS inh: blocks kanamycin growth of S. pyogenes SKKanGAS strain | BacTiter-Glo, 6 h | inhibition, % at 7.5 µM | 1.3% of 300,000 active | AID 1662;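 active = mean replicate score, as percent of positive control median, at least 50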;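 note: strain carries kanamycin resistance gene driven by streptokinase promoter and grows in 40 µg/ml kanamycin; loss of luminescence reflects streptokinase promoter inhibition or plain growth inhibition; 0% = median of DMSO wells and 100% = positive control at its reference dose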
T cruzi repl: T. cruzi replication inhibition; inhibition, % (no concentration beside the values); 1.4% of 300,000 active; T. cruzi beta-gal in NIH3T3, luminescence, 90 h; AID 1885;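 active = mean inhibition across valid replicates above about 55%, limit read from the data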;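 note: signal also drops with host cell toxicity which is not excluded here; 0% = plate median of DMSO wells and 100% = zero luminescence signal; higher percent means less beta-gal luminescence so fewer parasites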
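Material: NIH/3T3 host cells with β-galactosidase reporter T. cruzi; Input: 5,000 host fibroblasts per well; Medium: DMEM, 2% fetal bovine serum; Compound: 50 nL DMSO compound solution per well; Schedule: 3 h host attachment, then at least 90 h co-culture; Detection: luminescent β-galactosidase signal after 60 min lysis.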
Mdm2 MdmX conf: human Mdm2/MdmX binding inhibition, confirmed | shares compounds with Mdm2-MdmX inh | luminescent assay | inhibition, % at 8 µM | 55% of 10,000 active; in the data active = inhibition above about 40%
Full FLuc ctr: counter-screen for Mdm2/MdmX inhibitors: full-length luciferase; shares compounds with Mdm2-MdmX inh; SaOS-2 full-length luciferase counterscreen, luminescence; inhibition, % at 8 µM; 77% of 6,200 active; AID 504607;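 active = mean inhibition at 8 µM reaching about 37%, which flags the compound as non-specific, limit read from the data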;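 note: p53-null SaOS-2 cells with luciferase driven by a doxycycline-inducible promoter; compound on cells about two nights before reading with doxycycline added after day one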
* marks the source's active call; other numbers are inactive results; . = no result given. Shown are actives, neighbours in structure and some others; about 5.7% of the full set was active somewhere.

SMILES	Beta cell apopt	CSC inhib	Mdm2-MdmX inh	Calb FLC	SKKanGAS inh	T cruzi repl	Mdm2 MdmX conf	Full FLuc ctr
COC(=O)C1=C(c2ccc(OC(F)(F)F)cc2)C[C@@H]2CC[C@H]1N2C(=O)NCCOc1ccc(OC)cc1	-5	3	18	.	.	.	.	.
CN1[C@H]2CC[C@@H]1C(C(=O)N1CCOCC1)=C(O)C2	-7	2	16	.	.	.	.	.
Cc1ccc(Cn2ccccc2=N)cc1	-3	-13	.	-1	1	-16	.	.
COc1ccc2c(c1)C13CCCC[C@@H]1C(C2)N(C)CC3 (stereo partly specified)	12	1	51*	-12	-3	-25	25	.
O=[N+]([O-])c1ccc(-[n+]2c(-c3ccccc3)cc(-c3ccccc3)cc2-c2ccccc2)cc1	.	0	15	-2	-5	57*	.	.
CCCCCCC(=O)N/N=C/c1c(O)n(C(C)CC)c(=S)[nH]c1=O (stereo unspecified)	7	16	58*	-23	90*	.	14	.
O=c1[nH]c(=O)n(-c2ccccc2)c(O)c1/C=C1/C(c2ccccc2)=Nc2ccccc21	8	88*	61*	-14	0	7	62*	75*
Cc1noc(C)c1CSCC(=O)Nc1ccc(C#N)c(Cl)c1	1	-14	5	.	.	.	.	.
CC(C)(C)c1cc([N+](=O)[O-])cc(C(C)(C)C)c1O	100*	47	88*	2	3	-94	39	.
C/C=C(\C)C(=O)N[C@@H](c1ccccc1)[C@@H](O)C(=O)O[C@H]1C[C@@]2(O)[C@@H](OC(=O)c3ccccc3)C3[C@](C)(C(=O)[C@H](O)C(=C1C)C2(C)C)[C@@H](O)C[C@H]1OC[C@@]31OC(C)=O (stereo partly specified)	.	63	53*	4	1	53	65*	41*
Cc1sc2ncnc(N3CCC(C(=O)Nc4ccc(C#N)c(Cl)c4)CC3)c2c1C	-2	-6	31	-5	57*	19	.	.
CCc1c(-c2ccccc2)nc2ccccc2c1C(=O)N1CCC2(CC1)OCCO2	-7	-19	-23	-4	0	3	.	.
Cc1cccc(-n2c(/C=C/c3ccccn3)nc3ccccc3c2=O)c1	7	7	12	30	-8	-13	.	.
O=C1CN=C(c2ccc[nH]2)c2cc(Cl)ccc2N1	1	11	65*	-3	-3	4	68*	53*
Cc1cc(O)c2c(c1)C(=O)C13C(=C2O)C(=O)[C@H]2[C@@H](O)[C@@H]1[C@H]1[C@H](O)[C@@H]3C(=O)C3=C(O)c4c(O)cc(C)cc4C(=O)C312 (stereo partly specified)	106*	73	86*	.	.	.	61*	30
CC(=O)c1c(C)n(C2CCCCC2)c2ccc(O)cc12	.	4	82*	-2	12	-1	82*	48*
Cc1c(C(=O)c2cccc3ccccc23)c2cccc3c2n1[C@H](CN1CCOCC1)CO3	.	100*	91*	23	28	72*	57*	93*
C[C@H]1CCC/C=C/[C@@H]2C[C@H](O)C[C@H]2[C@H](O)/C=C/C(=O)O1	117*	100*	97*	.	.	.	98*	48*
CC[C@@]1(O)C(=O)OCc2c1cc1n(c2=O)Cc2cc3c(NC(=O)CN)cccc3nc2-1	71	108*	84*	5	14	-33	79*	57*
C/C=C(\C)C(=O)N[C@@H](c1ccccc1)[C@@H](O)C(=O)O[C@H]1C[C@@]2(O)[C@@H](OC(=O)c3ccccc3)C3[C@](C)(C(=O)[C@H](OC(C)=O)C(=C1C)C2(C)C)[C@@H](O)C[C@H]1OC[C@@]31OC(C)=O (stereo partly specified)	13	40	34	2	7	52	.	.
N#CCC(=O)NN1Cc2ccccc2C1=N	-2	0	-21	0	-3	-16	.	.
Cc1[nH]c2ccc(OC(F)(F)F)cc2c1CCNCc1ccc(Cl)cc1	21	104*	83*	25	17	40	51*	48*
C=C1C(=O)O[C@@H]2C[C@@H](C)[C@@H]3C=CC(=O)[C@@]3(C)[C@@H](O)[C@H]12	112*	52	95*	.	-1	43	99*	51*
S=C=Nc1cccc(C2(N3CCCCC3)CCCCC2)c1	-1	5	69*	.	.	.	23	.
Cc1nn(CC(C)C)c(Cl)c1C(=O)NC1CCCCC1	.	.	33	.	.	.	.	.
Cc1cc(-c2ccccc2)cc(-c2ccccc2)[n+]1CCc1ccccc1	133*	16	61*	97*	-2	59*	12	.

From PubChem
